The list is not random: actives were taken first. Their share in the collection is about 1.4%.
TNAP inh hi DEA: inhibitors of human TNAP at high phosphate acceptor concentration | purified TNAP, CDP-star luminescence, 1 M DEA | P05186 | AID 1135 | actives 0.03% (n = 200,000) | inhibition, % at 20 µM;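 active means over 50% inhibition of tissue-nonspecific alkaline phosphatase at 20 µM in the single-dose screen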
TNAP inh noacc: inhibitors of human TNAP without phosphate acceptor | P05186 | purified TNAP, CDP-star luminescence, 30 min | inhibition, % at 20 µM | actives 0.26% (n = 200,000);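 active means tissue-nonspecific alkaline phosphatase inhibition above about 50% at 20 µM in the single-dose screen, limit read from the data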
TNAP act hi DEA: increases human TNAP activity under high phosphate acceptor concentration | activation factor at 20 µM | 200,000 tested, under 10 active | purified TNAP, CDP-star luminescence, 1 M DEA, 30 min; active compounds read high; 0 = EDTA background, 1 = DMSO-only activity | P05186 | AID 1136;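 active means activation factor at least 2 at 20 µM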
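Test system – human TNAP · Doses – 20 µM single point · Incubation – 30 min, room temperature · Signal – luminescent substrate turnover signal · Read-out basis – activation factor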
CHT PAM: human CHT allosteric activation. Q9GZV3. B-score at 10 µM. CHT-expressing cells, membrane potential dye, choline EC20; active compounds read high; LV-AA mutant CHT in HEK293 cells. actives 0.49% (n = 310,000);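 active means initial fluorescence not abnormally high and integrated response B-score, plate-corrected, over 3 SD above library mean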
ABCB6 inh MLPCN: inhibitors of human ABC transporter ABCB6. Q9NP58. K562-ABCB6 porphyrin accumulation, flow cytometry, 1 h; active compounds read low. fluorescence ratio to DMSO, % at 10 µM. actives 0.19% (n = 360,000);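 active means fluorescence ratio to DMSO below 75%, the collection mean minus 3 SD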;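 further: signal is porphyrin accumulated inside mitochondria; lower ratio means ABCB6 inhibition with less porphyrin fluorescence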
Target sequence (Q9NP58 whole entry, looked up): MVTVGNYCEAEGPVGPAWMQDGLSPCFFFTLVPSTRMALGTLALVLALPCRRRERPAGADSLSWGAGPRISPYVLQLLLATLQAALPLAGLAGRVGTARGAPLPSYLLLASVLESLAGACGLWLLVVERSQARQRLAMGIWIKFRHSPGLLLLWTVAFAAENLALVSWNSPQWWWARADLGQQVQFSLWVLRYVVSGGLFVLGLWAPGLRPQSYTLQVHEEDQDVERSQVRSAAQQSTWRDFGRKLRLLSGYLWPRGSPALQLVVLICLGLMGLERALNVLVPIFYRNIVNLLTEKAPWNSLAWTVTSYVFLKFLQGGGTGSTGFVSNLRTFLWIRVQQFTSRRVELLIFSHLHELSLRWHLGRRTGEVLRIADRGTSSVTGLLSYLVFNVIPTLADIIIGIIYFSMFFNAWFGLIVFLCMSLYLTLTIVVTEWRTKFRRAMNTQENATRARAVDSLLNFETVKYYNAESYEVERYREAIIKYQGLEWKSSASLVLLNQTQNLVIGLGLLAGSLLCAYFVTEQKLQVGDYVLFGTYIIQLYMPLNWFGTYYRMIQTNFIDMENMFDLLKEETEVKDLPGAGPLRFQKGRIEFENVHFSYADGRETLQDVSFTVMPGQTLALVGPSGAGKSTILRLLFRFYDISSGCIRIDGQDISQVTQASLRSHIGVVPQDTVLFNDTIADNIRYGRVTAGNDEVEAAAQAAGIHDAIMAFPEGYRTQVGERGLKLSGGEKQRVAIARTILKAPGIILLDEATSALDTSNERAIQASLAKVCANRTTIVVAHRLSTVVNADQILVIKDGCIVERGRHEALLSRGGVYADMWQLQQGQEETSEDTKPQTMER
CHT block: inhibits the human high affinity choline transporter. actives 0.86% (n = 310,000). AID 488975. B-score at 10 µM. CHT-expressing cells, membrane potential dye, choline response; active compounds read low. Q9GZV3;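 active means B-score over 3 SD under the library average, and starting fluorescence ratio not unusually high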;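 further: choline stimulus applied at its EC90 after an EC20 pre-addition; B-score computed on integrated fluorescence ratio after choline addition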
ABCB6 blocker 1: inhibitors of human ABC transporter ABCB6 | ratio response (% of DMSO), % at 10 µM | shares compounds with ABCB6 inh MLPCN | K562-ABCB6 porphyrin accumulation, flow cytometry, 1 h; active compounds read low | 700 tested, under 10 active;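 active means repeat-averaged ratio response below 75% of DMSO, the collection mean minus 3 SD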;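 further: median porphyrin fluorescence at 575 nm with 488 nm excitation from mitochondria; lower ratio means less porphyrin signal so ABCB6 inhibition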
Numbers stand for hits; i = inactive; nt = no result given.

SMILES	TNAP inh hi DEA	TNAP inh noacc	TNAP act hi DEA	CHT PAM	ABCB6 inh MLPCN	CHT block	ABCB6 blocker 1
C/C(N)=C(/C#N)C(=O)COC(=O)C1CCN(S(=O)(=O)c2cccs2)CC1	nt	nt	nt	nt	i	nt	i
Fc1ccccc1OCCCN1CCOCC1	i	i	i	i	74	i	i
COc1ccc(S(=O)(=O)N2CCC(C(=O)N[C@H](C(=O)N3CCCCCC3)C(C)C)CC2)cc1	nt	nt	nt	i	i	i	nt
Cc1cccc(C(C)C)c1NC(=O)COC(=O)CCC(=O)N(CC(C)C)c1c(N)n(CC(C)C)c(=O)[nH]c1=O	nt	nt	nt	nt	i	nt	i
Cc1nc2c(C(=O)N3CCCC3)cnn2c(C)c1Cc1c(F)cccc1Cl	i	i	i	i	i	i	i
COc1ccc(OC)c(NC(=O)C2(C)CCN2Cc2cccc(OC)c2OC)c1 (configuration not stated)	nt	nt	nt	nt	71	nt	i
CCCCCc1ccc(C2=NNC(=O)CC2)cc1	nt	nt	nt	i	i	i	nt
O=C(CCNS(=O)(=O)c1ccc(Br)cc1)NCc1ccc2c(c1)OCO2	i	i	i	i	62	i	i
CCn1c(SCC(=O)c2ccccc2)nnc1-c1cccnc1	i	i	i	i	71	i	i
CSc1cccc(NC(=O)CNC(=O)C2CCCCC2)c1	nt	nt	nt	i	i	i	nt
CC1(C(=O)Nc2ccc3c(c2)OCO3)CC1(Cl)Cl (configuration not stated)	nt	nt	nt	i	i	i	nt
COc1cccc(OC)c1C(=O)Nc1cccc2c1CCCC2	nt	nt	nt	i	i	i	nt
CC1(C(=O)Nc2cccnc2)Cc2c(-c3ccc4c(c3)OCO4)ccnc2O1 (configuration not stated)	nt	nt	nt	nt	i	nt	i
Cc1cc2ccccc2n2c(SCC(=O)Nc3ccc(S(=O)(=O)N4CCC(C)CC4)cc3)nnc12	i	i	i	i	68.0	i	i
CCOc1ccc(S(=O)(=O)N(CC(=O)NCc2ccncc2)c2ccc(C)cc2)cc1	nt	nt	nt	i	i	i	nt
Cc1ccc(C)c(Cc2c(C)nc3c(C(=O)N4CCOCC4)cnn3c2C)c1	i	i	i	i	i	i	i
COc1cccc(CN2CCC2(C)C(=O)Nc2cccc3cccnc23)c1OC (configuration not stated)	nt	nt	nt	nt	i	nt	nt
CN(C)S(=O)(=O)c1ccc(C(=O)NCCC(=O)N2CCCC2)cc1	nt	nt	nt	i	70.0	i	i
CCOC(=O)c1ccccc1NC(=O)CSc1nnc(Cc2cccn2C)n1-c1ccc(F)cc1	i	i	i	i	65	i	i
COc1ccc(OC)c(S(=O)(=O)N2CCC(C(=O)NCc3ccccn3)CC2)c1	nt	nt	nt	i	73	i	i
Cc1ccc(C(=O)N(C)CC(=O)Nc2ccc(N3CCOCC3)cc2)s1	nt	nt	nt	i	i	i	nt
OCC[C@@H]1C[C@H](O)[C@@H](O)[C@]2(Cc3ccccc3CO2)O1	nt	nt	nt	i	i	i	nt
COc1ccc(S(=O)(=O)Nc2nc3ccccc3s2)cc1	i	i	i	i	i	i	nt
O=C(Nc1cccc2cccnc12)c1ccc2c(c1)OCCO2	i	i	i	i	43.0	i	i
Clc1ccc(-n2nnc(-c3cccnc3Cl)n2)cn1	i	i	i	i	i	i	nt
SMILES	TNAP inh hi DEA	TNAP inh noacc	TNAP act hi DEA	CHT PAM	ABCB6 inh MLPCN	CHT block	ABCB6 blocker 1
CC(C)(C)NC(=O)c1ccc2nsnc2c1	i	i	i	i	i	i	nt
CCCCc1c(Cc2cccc(F)c2)ncn1CCc1ccccc1OC	nt	nt	nt	nt	i	nt	nt
CC12CCC(C(=O)N(CCCN3CCN(Cc4ccccc4)CC3)C1=O)C2(C)C (configuration not stated)	i	i	i	i	i	i	nt
CC1(C(=O)Nc2cccnc2)Cc2c(-c3cccc(C(F)(F)F)c3)ccnc2O1 (configuration not stated)	nt	nt	nt	nt	i	nt	i
CCCNC(=O)C1(C)CCN(C(=O)c2cccnc2Oc2ccccc2)C1 (configuration not stated)	nt	nt	nt	nt	i	nt	nt
C#CCOc1ccccc1CNC1CCN(Cc2ccccc2)CC1	nt	nt	nt	i	57.0	i	i
CS(=O)(=O)NCCSCc1ccccc1	i	i	i	i	i	i	nt
COC(=O)c1ccc(NC(=O)COc2ccc(S(=O)(=O)N3CCCCC3)cc2)cc1	i	i	i	i	70	i	i
Cc1ccc(S(=O)(=O)Cc2ccc(C(=O)N3CCC(C(N)=O)CC3)o2)cc1	nt	nt	nt	i	55	i	i
Cc1ccccc1OCCNC(=O)CSc1ccc(C(F)(F)F)cc1[N+](=O)[O-]	i	i	i	i	70	i	i
CC1=NN(c2ccc(Cl)c(C(=O)O)c2)C(=O)/C1=C\c1ccc(-c2ccc(C(=O)O)cc2)o1	i	i	i	nt	i	nt	nt
CN(Cc1ccccc1)Cc1nc2c(c(=O)n(C)c(=O)n2C)n1Cc1ccc(F)cc1	i	i	i	i	63.0	i	i
CC(C)N1CCN(Cc2cc(F)ccc2-n2cccn2)CC1CCO (configuration not stated)	i	i	i	i	i	i	nt
COc1ccc(CN(C)C[C@@H]2OCc3cnnn3CCCC(=O)N([C@H](C)CO)C[C@H]2C)cc1	nt	nt	nt	nt	i	nt	nt
CCn1c(Oc2ccc(F)cc2)nc2c1c(=O)n(C)c(=O)n2C	i	i	i	i	i	i	nt
Cc1c(Cl)c(C(=O)N2CCCCCC2)nn1C	nt	nt	nt	i	i	i	nt
Cc1cnc(NC(=O)c2sc(Nc3ccccc3)nc2N)o1	nt	nt	nt	i	19	i	i
CCOc1ccc(N2CC(C(=O)Nc3nnc(Cc4ccccc4)s3)CC2=O)cc1 (configuration not stated)	nt	nt	nt	i	i	i	nt
COc1ccc(C(=O)NC(C)c2ccc(-n3ccnc3)cc2)cc1S(=O)(=O)N1CCOCC1 (configuration not stated)	nt	nt	nt	nt	i	nt	nt
Cc1ccc(OCC(=O)OC(C)CN2CCCCC2)cc1 (configuration not stated)	nt	nt	nt	i	i	i	nt
CS(=O)(=O)c1ccc(C(=O)Nc2ccc(N3CCOCC3)cc2)c(Cl)c1	i	i	i	i	i	i	nt
N#CCCSCc1ccc(C(=O)O)o1	i	i	i	i	68	i	i
COc1ccc(S(=O)(=O)N(Cc2nc3ccccc3c(=O)[nH]2)C2CCCC2)cc1	i	i	i	i	68.0	i	i
CC(C)(C)CN1CCC(Oc2cccc(C(=O)N3CCNC(=O)C3(C)C)c2)CC1	nt	nt	nt	i	14	i	i
CN(C)S(=O)(=O)c1cccc(C(=O)OCC(=O)Nc2ccc3c(c2)OCCO3)c1	nt	nt	nt	nt	i	nt	nt
